Assay outcomes: PubChem, several laboratories
The list is not random: actives were taken first. Their share in the collection is about 1.9%.
RAM inhibit = inhibitors of the yeast RAM network, primary screen, dse1pr::URA3 reporter, 5-FOA selection; S. cerevisiae dse1pr::URA3 reporter, 5-FOA growth OD615, 2 d; analog-sensitive cbk1-as2 kinase mutant strain; actives 1.8% (n = 190,000); inhibition, % at 50 µM; AID 868, 2007;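 active = inhibition above a set limit, 3 SD over mean compound inhibition, cut at about 8.4% in these data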;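 note: 0% = DMSO-only wells with no growth and 100% = 10 µM 1-NA-PP1 full growth; inhibition rescues growth on 5-FOA so higher OD means more RAM inhibition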
pCIP destab = p/CIP-EGFP fusion destabilizers, primary screen, fluorescence, F442A cells | Q05BA5 | 16 h | decrease of EGFP signal, % at 10 µM | actives 0.01% (n = 290,000) | AID 1984, 2009;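 active = EGFP signal decrease of at least 30% at 10 µM or well 3 SD below plate mean, unless failing retest; inactive = the rest, including hits failing retest or dose response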
Dynein transport = inhibitors of GR-EGFP nuclear translocation, primary screen, dynein cargo transport inhibitor project, imaging, high-content, 3617.4 mouse cells; test concentration mostly 20 µM; stimulated with dexamethasone, 1 µM; stronger effect = lower value; z-score, hits read low; actives 0.47% (n = 220,000); AID 1381, 2008;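 active = plate z-score of nuclear minus cytoplasmic receptor signal below a set negative limit, without overly bright fluorescence or cell loss, cut at about -3.5 in these data, passing the limit was not always enough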;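 note: z-score of nuclear minus cytoplasmic ring GR-EGFP intensity difference per well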
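Buffer or medium: Induction medium lacking tetracycline, stripped serum | Also added: Dexamethasone agonist, 1.0 µM final, for 30 min | Timing: 48 h induction, 1 h compound, 30 min dex at 37 °C | Detection: Formaldehyde fixation, Hoechst nuclear stain, 10x automated fluorescence imaging | Measure: Nuclear versus cytoplasmic GR-EGFP signal, averaged per well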
p47phox inh = p47phox/p22phox peptide binding inhibitors, primary screen, biochemical, uHTS, NADPH oxidase regulatory subunit; Neutrophil cytosol factor 1 (Homo sapiens), P14598; fluorescence polarization, 2 h; inhibition, % at 24.7 µM; actives 0.53% (n = 220,000); AID 1274, 2008;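 active = inhibition above about 30%, limit read from the data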;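 note: 0% = p47phox with labelled peptide and 100% = labelled peptide alone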
Target sequence (P14598 whole entry, looked up): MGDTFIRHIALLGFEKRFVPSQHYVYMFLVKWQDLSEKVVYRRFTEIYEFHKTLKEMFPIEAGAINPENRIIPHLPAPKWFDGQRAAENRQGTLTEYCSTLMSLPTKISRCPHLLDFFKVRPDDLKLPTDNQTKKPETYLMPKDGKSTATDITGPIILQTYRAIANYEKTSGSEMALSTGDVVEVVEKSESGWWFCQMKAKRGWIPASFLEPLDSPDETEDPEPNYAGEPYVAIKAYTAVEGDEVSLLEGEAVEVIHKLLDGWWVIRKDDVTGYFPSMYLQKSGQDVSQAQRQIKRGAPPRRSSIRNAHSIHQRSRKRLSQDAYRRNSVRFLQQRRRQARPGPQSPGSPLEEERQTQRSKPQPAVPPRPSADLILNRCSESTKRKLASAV
Active calls of the source: *; x = no result given.

SMILES | RAM inhibit | pCIP destab | Dynein transport | p47phox inh
COc1ccc(S(=O)(=O)N[C@@H](C)C(=O)OCC(=O)Nc2cc3oc4ccccc4c3cc2OC)cc1 | 9.6* | 2 | 0.39 | -27
CC(=O)c1ccc(N2CCN(C(=O)CCCc3nc4ccccc4s3)CC2)cc1 | 9.3* | -1 | -0.11 | -11
Cc1ccnc(Sc2ncccc2[N+](=O)[O-])n1 | 1 | -28 | 0.47 | -14
C=CCn1c(SCC(=O)c2ccc(OC)cc2)nnc1-c1cc2cccc(OC)c2o1 | 11* | -8 | -0.19 | 1
C=C(C)COc1ccc(-c2[nH]ncc2-c2ccc(OC)cc2)c(O)c1 | x | -6 | 0.97 | -3
COc1ccc(C2NC(=O)c3sc4nc(C)c(C(C)=O)c(-c5ccc(Cl)cc5)c4c3N2)cc1 (stereo not drawn) | 10* | -8 | 1.9 | 2
COc1cc(/C=C2/SC(=O)NC2=O)ccc1OCc1ccccc1 | x | -6 | x | x
COc1cc(NC(=O)COc2ccccc2[N+](=O)[O-])ccc1NC(=O)c1cccs1 | 3 | -13 | 0.69 | 52*
CCOC(=O)c1cc(NC(=O)N(C)C2CCCCC2)c(C)nc1C | x | -2 | x | x
CCOc1ccccc1N(C(=O)Nc1cccc(Cl)c1)C1=NC(C)CS1 (stereo not drawn) | 2 | -8 | -0.31 | 35*
O=C(CSc1nnc(CNC(=O)c2ccco2)o1)Nc1ccc(Br)cc1 | x | 0 | x | x
CCN=C1S/C(=C\c2ccc(O)c(OCC)c2)C(=O)N1CC | 2 | -2 | -0.086 | -17
CN(C(=O)COC(=O)c1ccc2c(=O)n3c(nc2c1)CCC3)c1ccccc1 | -1 | -9 | 0.21 | 4
Cc1ccc(S(=O)(=O)N2CCCCC2)cc1C(=O)NCc1ccccn1 | x | -2 | x | x
O=C(N/N=C/c1ccc(-c2ccccc2Cl)o1)c1ccccc1 | 3 | -2 | -0.59 | -10
CCCCCc1c(C)nc(N2CCc3ccccc32)[nH]c1=O | 9.9* | -23 | 0.44 | -20
CCCOc1ccc(OCCn2nc(C(=O)O)c3ccccc3c2=O)cc1 | 9.6* | -7 | 0.62 | -3
CCc1ccc(-c2cc(C)no2)cc1S(=O)(=O)N1CCN(c2cc(C)ccc2C)CC1 | x | -2 | x | x
COc1ccc(N(CC(=O)N2CCc3ccccc32)S(=O)(=O)c2c(C)nn(C)c2C)cc1 | 8.9* | -18 | 0.97 | -16
O=C(c1ccccc1)n1nc(-c2ccccc2)nc1NCc1ccco1 | 10* | -4 | -1.1 | -7
CCOC(=O)C1(Cc2cccc(OC)c2)CCCN(C(=O)CCc2cccnc2)C1 (stereo not drawn) | -1 | -12 | -1.4 | -13
CCn1c(SCC(=O)NC2CC2)nnc1-c1ccc(F)cc1 | x | 0 | x | x
CCCCN(C)C(=S)Nc1ccsc1C(=O)OC | 1 | -11 | 0.33 | 45*
O=C(c1sc(N2CCOCC2)nc1-c1ccccc1)N1CCCCC1 | 1 | -5 | -1.3 | -25
CC(C)CCSc1nc(N2CCOCC2)c2c(c1C#N)CC(C)(C)OC2 | 10* | -3 | 0.8 | -11
SMILES | RAM inhibit | pCIP destab | Dynein transport | p47phox inh
Cc1cc(C)c2c(c1)-c1c(ssc1=S)C(C)(C)N2C(=O)CN1C(=O)c2ccccc2C1=O | 11* | -14 | 0.39 | -15
CCOC(=O)c1c(-c2cccs2)csc1NC(C)=O | 4 | -1 | -0.21 | 3
COc1cc(C)ccc1OCc1cc(C(=O)N(C)CCCN2CCOCC2)no1 | x | 10 | x | x
COc1ccc(OCc2cc(C(=O)N(C)C3CCOCC3)no2)c2ccccc12 | x | 4 | x | x
CSc1nsc2nc(=O)c(/C=C3\C(C)=Nc4ccc(C)cc43)c(N)n12 | 9.3* | -1 | -0.27 | -92
Cc1ccc(C(=O)COc2ccc3c(C)cc(=O)oc3c2)cc1 | x | 7 | x | x
CCOC(=O)C1(CCOc2ccccc2)CCN(Cc2ccc(O)c(OCC)c2)CC1 | x | -14 | x | x
CC1CCC2C(=O)N(c3cccc(OS(=O)(=O)c4ccccc4)c3)C(=O)C2C1 (stereo not drawn) | 9.4* | 0 | -0.36 | 1
CCCn1nc(NC(=O)c2ccco2)c2cc3cc(C)ccc3nc21 | x | -2 | 0.43 | -42
Cn1cnnc1Sc1cc(N2CCN(S(=O)(=O)c3ccccc3)CC2)ccc1[N+](=O)[O-] | 1 | -14 | 1.1 | 1
